Screening data: PubChem, several laboratories
Rows were chosen to be rich in hits. Some 5% of all compounds tested hit in one or more screens of this group.
Mdm2 MdmX PPI = human Mdm2/MdmX binding inhibition; O15151+Q00987; SaOS-2 split-luciferase Mdm2/MdmX complementation, luminescence; inhibition, % at 8 µM; actives 3% (n = 330,000); AID 485346;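 active = inhibition of at least 50% at 8 µM in the primary screen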
Target sequence (O15151 whole entry, looked up): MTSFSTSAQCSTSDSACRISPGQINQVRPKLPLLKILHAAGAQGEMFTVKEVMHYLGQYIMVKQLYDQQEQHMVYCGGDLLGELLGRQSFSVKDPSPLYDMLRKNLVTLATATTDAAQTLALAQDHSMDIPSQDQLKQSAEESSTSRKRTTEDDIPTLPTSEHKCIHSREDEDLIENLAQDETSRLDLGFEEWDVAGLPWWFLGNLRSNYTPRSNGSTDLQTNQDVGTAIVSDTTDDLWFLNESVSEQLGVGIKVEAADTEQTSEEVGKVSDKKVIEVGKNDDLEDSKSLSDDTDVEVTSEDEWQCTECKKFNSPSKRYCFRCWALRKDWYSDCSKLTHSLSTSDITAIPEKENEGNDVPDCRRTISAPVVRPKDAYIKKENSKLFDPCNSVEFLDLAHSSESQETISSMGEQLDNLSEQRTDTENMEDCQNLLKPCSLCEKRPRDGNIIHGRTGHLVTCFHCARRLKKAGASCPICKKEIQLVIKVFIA
Target sequence (Q00987 whole entry, looked up): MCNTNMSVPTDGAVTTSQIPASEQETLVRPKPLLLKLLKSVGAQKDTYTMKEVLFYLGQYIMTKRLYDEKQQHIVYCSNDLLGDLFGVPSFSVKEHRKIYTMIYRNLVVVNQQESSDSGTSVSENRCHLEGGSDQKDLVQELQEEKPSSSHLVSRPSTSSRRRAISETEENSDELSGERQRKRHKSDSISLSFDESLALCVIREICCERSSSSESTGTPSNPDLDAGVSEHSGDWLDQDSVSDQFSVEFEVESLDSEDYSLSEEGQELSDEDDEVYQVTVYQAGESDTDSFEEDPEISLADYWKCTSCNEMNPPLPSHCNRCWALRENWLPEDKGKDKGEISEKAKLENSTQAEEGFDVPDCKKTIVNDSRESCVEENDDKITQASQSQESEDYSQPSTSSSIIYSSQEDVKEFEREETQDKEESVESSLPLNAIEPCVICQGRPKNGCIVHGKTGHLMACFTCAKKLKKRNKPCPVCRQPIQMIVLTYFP
CSC inhib = cancer stem cell inhibition | cancer stem cell-like cells viability, luminescence | inhibition, % at 7.5 µM | actives 1.1% (n = 300,000) | AID 2717; in the data active = inhibition above about 75%; inconclusive = no clear call, values can overlap the other calls; tested in HMLE shEcad cells
Beta apoptosis = beta cell apoptosis inhibition; INS-1E cytokine-induced death, ATP luminescence, 48 h; percent of positive-control rescue, neutral wells zero; protection from apoptosis, % (no concentration beside the values); actives 0.8% (n = 300,000); AID 435005;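 active = Every replicate reaches about 75%, or at least half do and their mean reaches it too, limit read from the data; inconclusive = At least half of replicates reach the limit but their mean does not; inactive = Under half of replicates reach the limit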;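 note: 0% = cytokine-treated negative control wells and 100% = positive control rescue; higher means more ATP so stronger rescue from cytokine killing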
T cruzi inh = blocks replication of Trypanosoma cruzi | T. cruzi beta-gal in NIH3T3, luminescence, 90 h | actives 1.4% (n = 300,000) | inhibition, % (no concentration beside the values) | AID 1885;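 active = mean inhibition across valid replicates above about 55%, limit read from the data; inconclusive = mean below that limit but half or more replicates reach it; inactive = mean below it, under half of replicates reach it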;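 note: signal also drops with host cell toxicity which is not excluded here; 0% = plate median of DMSO wells and 100% = zero luminescence signal; higher percent means less beta-gal luminescence so fewer parasites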
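Incubation – ≥90 h infection period, 3 h prior cell attachment · System – NIH/3T3 fibroblasts plus reporter T. cruzi · Doses – compound pinned at 50 nL/well, DMSO · Read-out basis – percent inhibition of parasite-derived β-gal signal · Signal – luminescent β-galactosidase signal after 60 min lysis · Also added – 5000 T. cruzi trypomastigotes/well · Medium – Low-serum DMEM with 2% FBS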
UPR XBP1 act = adaptive UPR (XBP1) activation. CHO-XBP1 luciferase reporter, IRE1-XBP1 UPR activation, luminescence; percent of tunicamycin response, DMSO as zero. activation, % at 20 µM. actives 0.33% (n = 330,000). AID 463104;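 active = versus positive control, 20 µM dose yields 30% or more activation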;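 note: 100% = tunicamycin at 10 µg/mL and 0% = DMSO only wells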
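Material: CHO cell line with stable XBP1 luciferase reporter; buffer or medium: F12 medium containing 10% fetal bovine serum; compound: single point, 20 µM final compound, 1% DMSO; incubation: 6 h treatment, 37 °C; measured by: glow luminescence from Steady-Glo reagent; evaluation: activation, % of tunicamycin; control set: tunicamycin high, DMSO low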
UPR CHOP act = activators of apoptotic arm of unfolded protein response (CHOP); activation, % at 10 µM; CHO-CHOP luciferase reporter, UPR activation, luminescence; percent of tunicamycin response over DMSO baseline; actives 0.34% (n = 330,000);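 active = at 10 µM dose, activation of 40% or more, normalized to positive control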;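 note: 100% = tunicamycin at 10 µg/mL and 0% = DMSO alone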
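Test system: CHO CHOP reporter cells. Input: 500 CHO-CHOP cells per well. Medium: F12 with 10% FBS. Technique: luciferase luminescence. Measure: percent activation relative to tunicamycin control. Dosing: 10 µM compound, 0.5% DMSO. Timing: 16-18 h cell attachment, then 6 h compound exposure, 37 °C.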
Mdm2-MdmX conf = confirmation of human Mdm2/MdmX interaction inhibitors; actives 55% (n = 10,000); shares compounds with Mdm2 MdmX PPI; inhibition, % at 8 µM; Mdm2-MdmX binding, luminescent assay; in the data active = inhibition above about 40%
Full FLuc ctr = counter-screen for Mdm2/MdmX inhibitors: full-length luciferase; shares compounds with Mdm2 MdmX PPI; SaOS-2 full-length luciferase counterscreen, luminescence; inhibition, % at 8 µM; actives 77% (n = 6,200); AID 504607;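 active = mean inhibition at 8 µM reaching about 37%, which flags the compound as non-specific, limit read from the data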;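 note: p53-null SaOS-2 cells with luciferase driven by a doxycycline-inducible promoter; compound on cells about two nights before reading with doxycycline added after day one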
Starred values were filed as active, the others as inactive; ? = inconclusive; / = no result given.

SMILES | Mdm2 MdmX PPI | CSC inhib | Beta apoptosis | T cruzi inh | UPR XBP1 act | UPR CHOP act | Mdm2-MdmX conf | Full FLuc ctr
Cc1ccc(CN2C3=NCCCN3c3ccccc32)cc1 | 21 | -1 | 2 | / | -1 | 0 | / | /
CC(C)(C)OC(=O)N1CCN(C(=O)c2[nH]cnc2C(=O)N[C@@H](Cc2ccccc2)C(=O)OCc2ccccc2)CC1 | -1 | 0 | -2 | -11 | -2 | 3 | / | /
CC1(c2ccccc2)NC(=O)N(CC(=O)N(CC(=O)Nc2ccccc2C(F)(F)F)Cc2ccco2)C1=O (stereo not drawn) | -1 | / | / | / | -1 | 2 | / | /
O=C(NC1CC1)c1ccc(CN(c2ccccc2)S(=O)(=O)c2ccccc2)cc1 | -12 | -3 | / | -5 | -5 | -1 | / | /
COc1ccc(NC(=O)C2(c3ccc(NC(=O)c4ccc(OC)c(OC)c4)cc3)CCCC2)cc1 | 55* | 2 | -2 | -18 | -2 | 1 | 21 | /
O=C(CCS(=O)(=O)c1ccccc1)Nc1nc2cc3c(cc2s1)OCCO3 | 57* | -3 | -3 | -5 | -3 | 5 | 28 | /
Cc1cccc(NC2=Nc3ccccc3N3C2=Nc2c(c(C)nn2-c2ccccc2)C3c2ccc(O)c(O)c2)c1 (stereo not drawn) | 78* | 100* | 14 | 6 | -2 | 0 | 39 | 50*
Cc1nn(-c2ccccc2)c2nc(N)c(C#N)c(-c3ccc(O)c(O)c3)c12 | 55* | 44 | -1 | 42 | 4 | 3 | 23 | /
COCc1cc(C)nc(OC)c1C(N)=O | 12 | 1 | -15 | -16 | 3 | 0 | / | /
O=C(CSc1nc2c(sc3ccccc32)c(=O)n1CCCN1CCOCC1)NCC1CCCO1 (stereo not drawn) | -26 | 1 | 1 | -2 | 0 | -1 | / | /
Cc1ccc(/C=N/NC(=O)c2cc(-c3ccc(C)o3)[nH]n2)cc1 | 50* | 0 | / | -10 | 2 | 0 | 54* | 50*
Cc1c(NC(=O)c2cc(-c3cccs3)nc3ccccc23)c(=O)n(-c2ccccc2)n1C | 57* | 22 | 5 | -46 | 1 | -2 | 37 | /
Nc1nc(COC(=O)C2CCN(C(=O)c3ccc(Cl)cc3)CC2)nc(Nc2ccccc2)n1 | 7 | -12 | -12 | / | -2 | 1 | / | /
CC1(C)CC(N=Cc2c(O)n(Cc3ccc4c(c3)OCO4)c(=O)c3ccccc23)CC(C)(C)N1 | 93* | -10 | 2 | 8 | -1 | 3 | 40 | 69*
COc1cc2c(cc1OC)-c1nnc(-c3cccs3)n1C(C)(C)C2 | 9 | -19 | -1 | 3 | -3 | 0 | / | /
Cc1ccnc(NC(c2cccnc2)c2ccc3cccnc3c2O)c1 (stereo not drawn) | 33 | 1 | -25 | 17 | 5 | 0 | / | /
CC(=O)c1nn(-c2cccc(Br)c2)cc1C(=O)c1ccc(Cl)cc1 | 53* | 1 | 7 | 2 | 0 | 1 | 14 | /
O=C(N/N=C/c1c(F)cccc1Cl)C(=O)N1CCCCCC1 | 56* | -6 | -2 | -6 | -2 | 2 | 0 | /
N=c1c2c(n(Cc3ccccc3)c3c1CCC3)CCC2 | 34 | -4 | 36 | 47 | -7 | 0 | / | /
COc1ccc(-c2c([C@H]3[C@H]4C=CC[C@@H](C)[C@@H]4C(=O)N3Cc3ccccc3)ccc3ccccc23)cc1 | 69* | 46 | 107* | 30 | 2 | 0 | 16 | /
Cc1oc(-c2ccc(Cl)cc2)nc1CN1CCC(C(=O)N2CCc3ccccc3C2)CC1 | 52* | 17 | 2 | 13 | 6 | 0 | 37 | 58*
O=C(N/N=C/c1cc([N+](=O)[O-])ccc1O)c1cccc(N2CCCC2=O)c1 | 22 | -8 | 1 | -10 | -3 | 6 | / | /
O=C(COc1ccc(F)cc1Cl)N(Cc1nnc(-c2ccccc2Cl)o1)C1CC1 | 27 | 11 | 0 | 32 | -4 | 0 | / | /
Cc1[nH]c2ccccc2c1C(c1ccccn1)N1CCCC1 (stereo not drawn) | 31 | 14 | -3 | 1 | -1 | 1 | / | /
COc1cccc2sc(N(CCCN(C)C)C(=O)c3ccc(S(=O)(=O)N4CCCc5ccccc54)cc3)nc12 | 80* | 23 | 9 | 17 | 6 | 4 | 28 | /
SMILES | Mdm2 MdmX PPI | CSC inhib | Beta apoptosis | T cruzi inh | UPR XBP1 act | UPR CHOP act | Mdm2-MdmX conf | Full FLuc ctr
CC12CCC(C(=O)NCc3ccco3)(OC1=O)C2(C)C (stereo not drawn) | 10 | 2 | 0 | 3 | -4 | 1 | / | /
O=C(O)c1cccc(S(=O)(=O)Nc2cccc(S(=O)(=O)N3CCCC3)c2)c1 | 13 | / | -2 | / | -1 | 0 | / | /
O=C(CCl)NC1CCCc2ccccc21 (stereo not drawn) | 58* | 4 | 6 | -13 | -3 | -2 | 20 | /
CC(Oc1ccccc1)C(=O)Nc1ccc(C(N)=O)cc1 (stereo not drawn) | -26 | / | 0 | 0 | -1 | 5 | / | /
COc1ccc(/C=N\NC(=O)c2ccccc2F)cc1COc1ccc(F)cc1F | 58* | 71 | 11 | 15 | 15 | 1 | 76* | 66*
COc1ccc(/C(C)=N\Nc2nc(-c3ccccc3)cc(=O)[nH]2)cc1 | 3 | 5 | 0 | 19 | 1 | -2 | / | /
CC[C@]12c3[nH]c4cc(CCC(=O)N(C)C)ccc4c3CCN1C(=O)[C@@H](CC(=O)NC/C=C(\C)CCC=C(C)C)C[C@@H]2C(=O)N1CCN(C(=O)c2ccco2)CC1 | 93* | / | / | / | 6 | 3 | 59* | 59*
Cc1c(CCOC(=O)c2ccccc2)sc[n+]1Cc1ccccc1 | 1 | / | -17 | 7 | 1 | 1 | / | /
CCc1ccc(-c2nc(CS(=O)CC(=O)NCc3ccco3)c(C)o2)cc1 (stereo not drawn) | 8 | -12 | / | -30 | -5 | -3 | / | /
O=[N+]([O-])c1cc([N+](=O)[O-])c2cc3ccccc3nc2c1 | 82* | 80* | 5 | 10 | -9 | -4 | 29 | /
CC(C)(C)NC(=O)C(c1ccc(F)cc1)N(CCc1ccccc1)C(=O)c1ccn[nH]1 (stereo not drawn) | -14 | -1 | -4 | -19 | -1 | 1 | / | /
CC(C)Cc1nc2oc3c(Cl)ncnc3c2c2c1CCCC2 | 68* | 76* | 3 | -3 | 7 | 1 | 9 | /
COc1cc(O)c(CC=C(C)C)c(O)c1C(=O)CCc1ccc(O)cc1 | 55* | -6 | / | -10 | 4 | 4 | 3 | /
N=c1n(CCN2CCCCC2)c2ccccc2n1CC(O)c1cccc(Br)c1 (stereo not drawn) | 98* | 22 | 73 | 35 | -2 | 2 | 78* | 34
COc1ccc(NC(C)C(=O)N/N=C/c2c(O)ccc3ccccc23)cc1 (stereo not drawn) | 65* | 7 | 64 | -5 | 0 | -1 | 56* | 39*
CC(=O)NC1=C(NC2CCS(=O)(=O)C2)C(=O)c2ccccc2C1=O (stereo not drawn) | 2 | -23 | 53 | -18 | 1 | 2 | / | /
Cc1ccc(-c2csc3ncnc(N4CCc5ccccc5C4)c23)cc1 | 24 | 17 | 9 | 27 | 1 | 3 | / | /
Cc1ccc(N/C(N)=N/c2nc(CSc3nnc(C)s3)cc(=O)[nH]2)c(C)c1 | 60* | 5 | 21 | -18 | 11 | 1 | 56* | 68*
